Experimental data published in ChEMBL document CHEMBL4765255, “Design and synthesis of Imidazo[1,2-b]pyridazine IRAK4 inhibitors for the treatment of mutant MYD88 L265P diffuse large B-cell lymphoma” (Eur J Med Chem, 2020).
Calls of active or inactive are those of the source.

tested on: TMD8; assay: Cytotoxicity against human TMD8 cells harboring MYD88 L265P mutant assessed as combination index at 0.3 uM in presence of ibrutinib incubated for 72 hrs by CCK-8 assay; assay type: functional; settings: not given
In short: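 TMD8 cells (RPMI1640, 10% FBS, penicillin–streptomycin, 0.05 mM 2-mercaptoethanol, 37 °C, 5% CO2), seeded at 10000-12000 cells/well, exposed to ibrutinib plus IRAK4 inhibitor at varied concentrations for 72 h. Viability read by CCK-8; combination index computed with CalcuSyn, CI below 1 taken as synergy.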

| Compound | CI |
| --- | --- |
| Cn1cc(NC(=O)c2cnc3ccc(N[C@@H]4CCCNC4)nn23)c(C(F)F)n1 | 0.13 |

tested on: Receptor-type tyrosine-protein kinase FLT3 (Homo sapiens), P36888 [UNDEFINED MUTATION]; assay: Inhibition of FLT3-ITD mutant (unknown origin) at 0.1 uM incubated for 1 hr by ELISA relative to control; settings: not given
Sequence (P36888 whole entry, looked up, change not shown): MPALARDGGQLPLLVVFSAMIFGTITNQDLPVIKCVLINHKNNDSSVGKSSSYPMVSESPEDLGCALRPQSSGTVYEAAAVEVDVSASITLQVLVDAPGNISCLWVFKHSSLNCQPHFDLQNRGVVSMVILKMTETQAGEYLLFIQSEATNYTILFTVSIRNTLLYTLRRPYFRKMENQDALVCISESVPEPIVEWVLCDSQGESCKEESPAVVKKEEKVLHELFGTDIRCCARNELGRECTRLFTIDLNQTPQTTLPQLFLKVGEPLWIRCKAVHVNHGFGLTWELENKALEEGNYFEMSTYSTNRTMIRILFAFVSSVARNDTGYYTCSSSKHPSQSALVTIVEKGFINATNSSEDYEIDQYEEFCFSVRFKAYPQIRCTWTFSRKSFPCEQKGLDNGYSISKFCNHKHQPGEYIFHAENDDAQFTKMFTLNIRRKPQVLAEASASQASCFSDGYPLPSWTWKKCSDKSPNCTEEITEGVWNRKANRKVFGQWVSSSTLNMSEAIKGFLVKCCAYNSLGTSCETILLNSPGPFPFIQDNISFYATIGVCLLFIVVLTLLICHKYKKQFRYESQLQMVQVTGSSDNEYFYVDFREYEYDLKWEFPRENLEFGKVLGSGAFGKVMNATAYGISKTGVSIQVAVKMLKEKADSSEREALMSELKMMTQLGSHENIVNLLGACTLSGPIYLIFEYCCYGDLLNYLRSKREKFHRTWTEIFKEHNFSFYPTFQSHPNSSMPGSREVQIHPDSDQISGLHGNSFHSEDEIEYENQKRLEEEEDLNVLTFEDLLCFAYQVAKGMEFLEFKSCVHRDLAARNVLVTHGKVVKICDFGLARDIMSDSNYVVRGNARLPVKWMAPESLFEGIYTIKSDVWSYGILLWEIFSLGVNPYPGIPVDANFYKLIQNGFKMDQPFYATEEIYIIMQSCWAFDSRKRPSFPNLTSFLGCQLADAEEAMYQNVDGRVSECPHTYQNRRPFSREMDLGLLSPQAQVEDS
In short: (§1)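 Part of a 20-kinase panel tested at 0.1 μM compound. Kinase inhibition measured by ELISA following previously described protocols.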

| Compound | inhibition [%] |
| --- | --- |
| Cn1cc(NC(=O)c2cnc3ccc(N[C@@H]4CCCNC4)nn23)c(C(F)F)n1 | > 50 |

tested on: OCI-Ly10; assay: Cytotoxicity against human OCILY10 cells harboring MYD88 L265P mutant assessed as reduction in cell viability incubated for 72 hrs by CCK-8 assay; assay type: functional, cell-based; settings: OCI-Ly10, 72 h

| Compound | IC50 [µM] |
| --- | --- |
| Cn1cc(NC(=O)c2cnn3ccc(N4CCC[C@@H](N)C4)nc23)c(C(F)F)n1 | 5.5 |
| Cn1cc(NC(=O)c2cnc3ccc(NCCN)nn23)c(C(F)F)n1 | 8.8 |
| Cn1cc(NC(=O)c2cnc3ccc(N[C@H]4CCCNC4)nn23)c(C(F)F)n1 | 22.3 |
| Cn1cc(NC(=O)c2cnc3ccc(N[C@@H]4CCCNC4)nn23)c(C#N)n1 | 5.8 |
| Cn1cc(NC(=O)c2cnc3ccc(N[C@@H]4CCCNC4)nn23)c(C(F)F)n1 | 0.7 |
| O=C(Nc1cn(C2CCOCC2)nc1C(F)(F)F)c1cnc2ccc(N[C@@H]3CCCNC3)nn12 | 10.5 |
| Cn1cc(NC(=O)c2cnc3ccc(N[C@@H]4CCNC4)nn23)c(C(F)F)n1 | 3.6 |
| CCn1cc(NC(=O)c2cnc3ccc(N[C@@H]4CCCNC4)nn23)c(C(F)(F)F)n1 | 3.6 |
| Cn1cc(NC(=O)c2cnc3ccc(N[C@@H]4CCCNC4)nn23)c(C(F)(F)F)n1 | 2.8 |
| Cn1cc(NC(=O)c2cnc3ccc(N[C@@H]4CCCCNC4)nn23)c(C(F)F)n1 | 0.8 |
| Cn1cc(NC(=O)c2ncn3ccc(N4CCC[C@@H](N)C4)nc23)c(C(F)F)n1 | > 50 |

target: T1, Interleukin-1 receptor-associated kinase 4 (Homo sapiens) (UniProt Q9NWZ3); assay: Inhibition of IRAK4 in human TMD8 cells assessed as decrease in IKKbeta phosphorylation at 0.3 to 10 uM incubated for 2 hrs by Western blot analysis; assay type: cell-based; settings: dose 0.3-10 µM
T1 sequence (whole entry): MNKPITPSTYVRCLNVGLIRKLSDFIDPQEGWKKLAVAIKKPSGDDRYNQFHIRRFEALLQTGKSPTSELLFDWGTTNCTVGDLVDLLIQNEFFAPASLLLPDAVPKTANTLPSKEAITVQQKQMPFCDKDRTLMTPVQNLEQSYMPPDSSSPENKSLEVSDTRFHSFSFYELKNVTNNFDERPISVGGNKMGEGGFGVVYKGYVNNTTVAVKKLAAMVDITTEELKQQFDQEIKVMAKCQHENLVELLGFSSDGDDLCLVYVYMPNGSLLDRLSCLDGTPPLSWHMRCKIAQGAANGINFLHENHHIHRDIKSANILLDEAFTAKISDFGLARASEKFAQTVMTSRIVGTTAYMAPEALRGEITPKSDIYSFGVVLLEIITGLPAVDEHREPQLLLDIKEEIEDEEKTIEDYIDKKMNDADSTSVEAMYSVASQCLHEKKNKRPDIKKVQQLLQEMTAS
In short: (§2)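 OCI-LY10 or TMD8 cells, about 2×10^6 per well, treated with compound or DMSO for 2 h. Cells washed twice with PBS, lysed, then Western blotted for p-IRAK4 (Thr-345/Ser-346), p-IKKβ and p-p65. Bands quantified densitometrically; significance thresholds p<0.05, 0.01, 0.001.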

| Compound | inhibition |
| --- | --- |
| Cn1cc(NC(=O)c2cnc3ccc(N[C@@H]4CCCNC4)nn23)c(C(F)F)n1 | Active |

target: T1, Interleukin-1 receptor-associated kinase 4 (Homo sapiens); assay: Inhibition of IRAK4 in human OCI-LY10 cells assessed as decrease in IKKbeta phosphorylation at 0.3 to 10 uM incubated for 2 hrs by Western blot analysis; assay type: cell-based; settings: OCILY10, dose 0.3-10 µM; in short: as §2

| Compound | inhibition |
| --- | --- |
| Cn1cc(NC(=O)c2cnc3ccc(N[C@@H]4CCCNC4)nn23)c(C(F)F)n1 | Active |

target: Mast/stem cell growth factor receptor Kit (Homo sapiens) (UniProt P10721); assay: Inhibition of c-Kit (unknown origin) at 0.1 uM incubated for 1 hr by ELISA relative to control; settings: not given; in short: as §1
Sequence (P10721 whole entry): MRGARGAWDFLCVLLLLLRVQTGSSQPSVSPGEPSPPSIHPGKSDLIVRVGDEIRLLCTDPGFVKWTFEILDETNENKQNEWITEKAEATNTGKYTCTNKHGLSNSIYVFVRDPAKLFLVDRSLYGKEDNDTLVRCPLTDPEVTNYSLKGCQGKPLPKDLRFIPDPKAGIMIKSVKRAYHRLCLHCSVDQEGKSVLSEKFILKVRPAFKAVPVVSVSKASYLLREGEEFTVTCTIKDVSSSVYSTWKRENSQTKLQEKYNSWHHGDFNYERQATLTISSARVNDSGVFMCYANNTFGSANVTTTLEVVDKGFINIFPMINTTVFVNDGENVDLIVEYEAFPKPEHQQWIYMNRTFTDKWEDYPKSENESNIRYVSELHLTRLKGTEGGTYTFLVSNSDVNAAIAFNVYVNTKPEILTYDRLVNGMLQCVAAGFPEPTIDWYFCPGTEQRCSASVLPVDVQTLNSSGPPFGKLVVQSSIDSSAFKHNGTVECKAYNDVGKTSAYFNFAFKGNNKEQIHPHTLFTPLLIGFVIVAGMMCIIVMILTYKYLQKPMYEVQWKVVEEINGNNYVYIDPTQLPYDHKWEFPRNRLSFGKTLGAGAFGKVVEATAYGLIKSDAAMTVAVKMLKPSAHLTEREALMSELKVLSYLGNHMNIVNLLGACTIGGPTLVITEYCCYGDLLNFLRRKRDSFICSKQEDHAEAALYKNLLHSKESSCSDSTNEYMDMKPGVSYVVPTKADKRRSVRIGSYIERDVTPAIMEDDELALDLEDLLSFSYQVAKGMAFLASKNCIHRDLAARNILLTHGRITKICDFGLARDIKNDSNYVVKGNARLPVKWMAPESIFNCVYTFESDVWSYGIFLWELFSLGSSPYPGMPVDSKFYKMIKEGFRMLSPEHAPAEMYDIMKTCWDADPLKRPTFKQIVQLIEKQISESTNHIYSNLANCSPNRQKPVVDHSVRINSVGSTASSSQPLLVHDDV

| Compound | inhibition [%] |
| --- | --- |
| Cn1cc(NC(=O)c2cnc3ccc(N[C@@H]4CCCNC4)nn23)c(C(F)F)n1 | > 50 |

target: T1, Interleukin-1 receptor-associated kinase 4 (Homo sapiens); assay: Inhibition of IRAK4 in human TMD8 cells assessed as decrease in IRAK4 Thr345/Ser346 phosphorylation incubated for 2 hrs by Western blot analysis; assay type: cell-based; settings: dose 0.3-10 µM; in short: as §2

| Compound | inhibition |
| --- | --- |
| Cn1cc(NC(=O)c2cnc3ccc(N[C@@H]4CCCNC4)nn23)c(C(F)F)n1 | Dose-dependent effect |

tested on: TMD8; assay: Cytotoxicity against human TMD8 cells harboring MYD88 L265P mutant assessed as reduction in cell viability incubated for 72 hrs by CCK-8 assay; assay type: functional, cell-based; settings: TMD8, 72 h

| Compound | IC50 [µM] |
| --- | --- |
| Cn1cc(NC(=O)c2cnn3ccc(N4CCC[C@@H](N)C4)nc23)c(C(F)F)n1 | 7.3 |
| Cn1cc(NC(=O)c2cnc3ccc(NCCN)nn23)c(C(F)F)n1 | 17.7 |
| Cn1cc(NC(=O)c2cnc3ccc(N[C@H]4CCCNC4)nn23)c(C(F)F)n1 | 22.3 |
| Cn1cc(NC(=O)c2cnc3ccc(N[C@@H]4CCCNC4)nn23)c(C#N)n1 | 14.8 |
| Cn1cc(NC(=O)c2cnc3ccc(N[C@@H]4CCCNC4)nn23)c(C(F)F)n1 | 1.2 |
| O=C(Nc1cn(C2CCOCC2)nc1C(F)(F)F)c1cnc2ccc(N[C@@H]3CCCNC3)nn12 | 11.1 |
| Cn1cc(NC(=O)c2cnc3ccc(N[C@@H]4CCNC4)nn23)c(C(F)F)n1 | 8.3 |
| CCn1cc(NC(=O)c2cnc3ccc(N[C@@H]4CCCNC4)nn23)c(C(F)(F)F)n1 | 6.1 |
| Cn1cc(NC(=O)c2cnc3ccc(N[C@@H]4CCCNC4)nn23)c(C(F)(F)F)n1 | 5.9 |
| Cn1cc(NC(=O)c2cnc3ccc(N[C@@H]4CCCCNC4)nn23)c(C(F)F)n1 | 1.2 |
| Cn1cc(NC(=O)c2ncn3ccc(N4CCC[C@@H](N)C4)nc23)c(C(F)F)n1 | > 50 |

target: T1, Interleukin-1 receptor-associated kinase 4 (Homo sapiens); assay: Inhibition of IRAK4 in human OCILY10 cells assessed as decrease in IRAK4 Thr345/Ser346 phosphorylation incubated for 2 hrs by Western blot analysis; assay type: cell-based; settings: dose 0.3-10 µM; in short: as §2

| Compound | inhibition |
| --- | --- |
| Cn1cc(NC(=O)c2cnc3ccc(N[C@@H]4CCCNC4)nn23)c(C(F)F)n1 | Dose-dependent effect |

target: Receptor-type tyrosine-protein kinase FLT3 (Homo sapiens) (UniProt P36888); assay: Inhibition of FLT3 (unknown origin) at 0.1 uM incubated for 1 hr by ELISA relative to control; settings: not given; in short: as §1
Sequence (P36888 whole entry): as the sequence (P36888 whole entry, looked up, change not shown) above

| Compound | inhibition [%] |
| --- | --- |
| Cn1cc(NC(=O)c2cnc3ccc(N[C@@H]4CCCNC4)nn23)c(C(F)F)n1 | > 50 |

target: T2, Interleukin-1 receptor-associated kinase 4 (Homo sapiens, UniProt Q9NWZ3); assay: Inhibition of recombinant human His-tagged full length IRAK4 expressed in baculovirus expression system using Ser/Thr07 peptide as substrate incubated for 1 hr by Z'lyte assay; settings: not given
T2 sequence (Q9NWZ3 whole entry): T1 sequence (whole entry)

| Compound | IC50 [µM] |
| --- | --- |
| Cn1cc(NC(=O)c2cnn3ccc(N4CCC[C@@H](N)C4)nc23)c(C(F)F)n1 | 0.0093 |
| Cn1cc(NC(=O)c2cnc3ccc(NCCN)nn23)c(C(F)F)n1 | 0.0175 |
| Cn1cc(NC(=O)c2cnc3ccc(N[C@H]4CCCNC4)nn23)c(C(F)F)n1 | 0.0362 |
| Cn1cc(NC(=O)c2cnc3ccc(N[C@@H]4CCCNC4)nn23)c(C#N)n1 | 0.0408 |
| Cn1cc(NC(=O)c2cnc3ccc(N[C@@H]4CCCNC4)nn23)c(C(F)F)n1 | 0.0013 |
| O=C(Nc1cn(C2CCOCC2)nc1C(F)(F)F)c1cnc2ccc(N[C@@H]3CCCNC3)nn12 | 0.0497 |
| Cn1cc(NC(=O)c2cnc3ccc(N[C@@H]4CCNC4)nn23)c(C(F)F)n1 | 0.0077 |
| CCn1cc(NC(=O)c2cnc3ccc(N[C@@H]4CCCNC4)nn23)c(C(F)(F)F)n1 | 0.0323 |
| Cn1cc(NC(=O)c2cnc3ccc(N[C@@H]4CCCNC4)nn23)c(C(F)(F)F)n1 | 0.0235 |
| Cn1cc(NC(=O)c2cnc3ccc(N[C@@H]4CCCCNC4)nn23)c(C(F)F)n1 | 0.009 |
| Cn1cc(NC(=O)c2ncn3ccc(N4CCC[C@@H](N)C4)nc23)c(C(F)F)n1 | > 1 |

tested on: Ramos; assay: Cytotoxicity against human Ramos cells harboring MYD88 assessed as reduction in cell viability incubated for 72 hrs by CCK-8 assay; assay type: functional, cell-based; settings: not given

| Compound | IC50 [µM] |
| --- | --- |
| Cn1cc(NC(=O)c2cnn3ccc(N4CCC[C@@H](N)C4)nc23)c(C(F)F)n1 | 19 |
| Cn1cc(NC(=O)c2cnc3ccc(NCCN)nn23)c(C(F)F)n1 | > 50 |
| Cn1cc(NC(=O)c2cnc3ccc(N[C@H]4CCCNC4)nn23)c(C(F)F)n1 | > 50 |
| Cn1cc(NC(=O)c2cnc3ccc(N[C@@H]4CCCNC4)nn23)c(C#N)n1 | 28.8 |
| Cn1cc(NC(=O)c2cnc3ccc(N[C@@H]4CCCNC4)nn23)c(C(F)F)n1 | 11.4 |
| O=C(Nc1cn(C2CCOCC2)nc1C(F)(F)F)c1cnc2ccc(N[C@@H]3CCCNC3)nn12 | > 50 |
| Cn1cc(NC(=O)c2cnc3ccc(N[C@@H]4CCNC4)nn23)c(C(F)F)n1 | 45 |
| CCn1cc(NC(=O)c2cnc3ccc(N[C@@H]4CCCNC4)nn23)c(C(F)(F)F)n1 | > 50 |
| Cn1cc(NC(=O)c2cnc3ccc(N[C@@H]4CCCNC4)nn23)c(C(F)(F)F)n1 | > 50 |
| Cn1cc(NC(=O)c2cnc3ccc(N[C@@H]4CCCCNC4)nn23)c(C(F)F)n1 | 7.2 |
| Cn1cc(NC(=O)c2ncn3ccc(N4CCC[C@@H](N)C4)nc23)c(C(F)F)n1 | > 50 |

tested on: HT; assay: Cytotoxicity against human HT cells harboring MYD88 assessed as reduction in cell viability incubated for 72 hrs by CCK-8 assay; assay type: functional, cell-based; settings: not given

| Compound | IC50 [µM] |
| --- | --- |
| Cn1cc(NC(=O)c2cnn3ccc(N4CCC[C@@H](N)C4)nc23)c(C(F)F)n1 | 29.2 |
| Cn1cc(NC(=O)c2cnc3ccc(NCCN)nn23)c(C(F)F)n1 | > 50 |
| Cn1cc(NC(=O)c2cnc3ccc(N[C@H]4CCCNC4)nn23)c(C(F)F)n1 | > 50 |
| Cn1cc(NC(=O)c2cnc3ccc(N[C@@H]4CCCNC4)nn23)c(C#N)n1 | > 50 |
| Cn1cc(NC(=O)c2cnc3ccc(N[C@@H]4CCCNC4)nn23)c(C(F)F)n1 | 40.1 |
| O=C(Nc1cn(C2CCOCC2)nc1C(F)(F)F)c1cnc2ccc(N[C@@H]3CCCNC3)nn12 | > 50 |
| Cn1cc(NC(=O)c2cnc3ccc(N[C@@H]4CCNC4)nn23)c(C(F)F)n1 | > 50 |
| CCn1cc(NC(=O)c2cnc3ccc(N[C@@H]4CCCNC4)nn23)c(C(F)(F)F)n1 | > 50 |
| Cn1cc(NC(=O)c2cnc3ccc(N[C@@H]4CCCNC4)nn23)c(C(F)(F)F)n1 | > 50 |
| Cn1cc(NC(=O)c2cnc3ccc(N[C@@H]4CCCCNC4)nn23)c(C(F)F)n1 | 35.9 |
| Cn1cc(NC(=O)c2ncn3ccc(N4CCC[C@@H](N)C4)nc23)c(C(F)F)n1 | > 50 |

target: T1, Interleukin-1 receptor-associated kinase 4 (Homo sapiens); assay: Inhibition of IRAK4 in human TMD8 cells assessed as decrease in NF-kappaB phosphorylation at 0.3 to 10 uM incubated for 2 hrs by Western blot analysis; assay type: cell-based; settings: dose 0.3-10 µM; in short: as §2

| Compound | inhibition |
| --- | --- |
| Cn1cc(NC(=O)c2cnc3ccc(N[C@@H]4CCCNC4)nn23)c(C(F)F)n1 | Active |

target: T1, Interleukin-1 receptor-associated kinase 4 (Homo sapiens); assay: Inhibition of IRAK4 in human OCI-LY10 cells assessed as decrease in NF-kappaB phosphorylation at 0.3 to 10 uM incubated for 2 hrs by Western blot analysis; assay type: cell-based; settings: OCILY10, dose 0.3-10 µM; in short: as §2

| Compound | inhibition |
| --- | --- |
| Cn1cc(NC(=O)c2cnc3ccc(N[C@@H]4CCCNC4)nn23)c(C(F)F)n1 | Active |
